Laboratory results: ChEMBL document CHEMBL1149757, “Synthesis and antimalarial activity of new analogues of amodiaquine” (Eur J Med Chem, 2008)
Calls of active or inactive are those of the source. The calls are words filed in the database; no cut-off is given here.

Legend:
[1] = tested on: Plasmodium falciparum; experiment: Antimalarial activity against chloroquine-resistant Plasmodium falciparum FcB1R after 24 hrs by semiautomated micro dilution assay; type: functional, organism-based
In short: (§1)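 Asynchronous P. falciparum cultures on human erythrocytes (0.5% parasitaemia, 1% final haematocrit) were exposed to serially diluted drug for 24 h at 37 °C. [³H]hypoxanthine was then added for a further 24 h. Cells were freeze-thawed, harvested onto glass-fibre filters and scintillation-counted against a drug-free control on the same plate. IC50 was read from concentration-response curves (mean ± SD, independent experiments). DMSO was ≤0.1%.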

[2] = tested on: Plasmodium falciparum; experiment: Antimalarial activity against chloroquine-resistant Plasmodium falciparum K1 after 24 hrs by semiautomated micro dilution assay; type: functional, organism-based; conditions: K1, 24 h; in short: as §1
[3] = Selectivity index, ratio of CC50 for human MRC5 cells to IC50 for Plasmodium falciparum K1; type: functional
In short: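 Ratio of MRC-5 CC50 to P. falciparum K1 IC50. CC50: 7-day MTT assay at 540 nm, from two experiments. IC50: asynchronous cultures (0.5% parasitaemia, 1% haematocrit) exposed to drug for 24 h at 37 °C, then [³H]hypoxanthine added for a further 24 h. Incorporation compared with drug-free controls; mean of independent experiments.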

[4] = Cytotoxicity against human […] cells after 7 days by MTT assay; type: cell-based
In short: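 MRC-5 human embryonic lung cells seeded at 5000 per well. After 24 h, cells were washed and given two-fold drug dilutions (32 to 1.6) in RPMI + 5% FCS, with final DMSO below 0.5%. Incubated 7 days at 37 °C in 5% CO₂. MTT read-out as % reduction of 540 nm absorbance versus untreated cultures. CC50 from two experiments.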

[5] = Inhibition of haem polymerization after 24 hrs; type: functional
In short: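 Lipid-induced β-hematin formation: hemin in 25 mM NaOH mixed with a 1-monooleoylglycerol suspension in 90 mM sodium acetate, pH 5. Drug added from DMSO stock; controls received equal DMSO. Incubated 24 h at 37 °C, in duplicate. Samples centrifuged at 4 °C, and the pellet washed repeatedly with 10 mM sodium phosphate pH 7.4 containing 2.5% SDS.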

[6] = tested on: Plasmodium berghei; experiment: Antimalarial activity as reduced parasitaemia in Plasmodium berghei ANKA 65 infected Swiss CD1 mice (Mus musculus) at 20 mg/kg initial oral followed by intraperitoneal dose after 4 days; type: functional; set-up: scale not given: the % may be the effect or the level left
[7] = tested on: Plasmodium berghei; experiment: Antimalarial activity as reduced parasitaemia in Plasmodium berghei ANKA 65 infected Swiss CD1 mice (Mus musculus) at 40 mg/kg initial oral followed by intraperitoneal dose after 4 days; type: functional; set-up: scale not given: the % may be the effect or the level left
In short: (§2)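 P. berghei ANKA 65 in 4-week-old female Swiss CD-1 mice (20–25 g), infected ip with about 10⁷ parasitized erythrocytes from a donor. Treatment at 40 mg/kg in 100% DMSO: first dose oral at infection, then ip on the following four days. Three mice per group, with three DMSO-dosed infected controls. Parasite reduction read on day 4; survival compared with untreated controls.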

[8] = tested on: Plasmodium berghei; experiment: Antimalarial activity as increased MST in Plasmodium berghei ANKA 65 infected Swiss CD1 mice (Mus musculus) at 20 mg/kg initial oral followed by intraperitoneal dose after 4 days; type: functional
[9] = tested on: Plasmodium berghei; experiment: Antimalarial activity as increased MST in Plasmodium berghei ANKA 65 infected Swiss CD1 mice (Mus musculus) at 40 mg/kg initial oral followed by intraperitoneal dose after 4 days; type: functional, organism-based; set-up: dose 40 mg/kg; in short: as §2
[10] = tested on: Plasmodium falciparum; experiment: Antimalarial activity against chloroquine-sensitive Plasmodium falciparum Thai after 24 hrs by semiautomated micro dilution assay
[11] = tested on: Plasmodium berghei; experiment: Antimalarial activity in Plasmodium berghei ANKA 65 infected Swiss CD1 mice (Mus musculus) as reduced parasitaemia at 10 mg/kg initial oral dose and further intraperitoneal dose after 4 days; type: functional; set-up: scale not given: the % may be the effect or the level left
[12] = tested on: Plasmodium berghei; experiment: Antimalarial activity as increased MST in Plasmodium berghei ANKA 65 infected Swiss CD1 at 10 mg/kg initial oral followed by intraperitoneal dose after 4 days; type: functional, organism-based; set-up: dose 10 mg/kg

SMILES	IC50 [1] [nM]	IC50 [2] [nM]	Ratio CC50/IC50 [3]	CC50 at 168 h [4] [nM]	IC50 [5] [nM]	Activity [6] [%]	Activity [7] [%]	Activity [8] [%]	Activity [9]	IC50 [10] [nM]	Activity [11] [%]	Activity [12]
CCN(CC)Cc1cc(N)cc(Nc2ccnc3cc(Cl)ccc23)c1	18.1	32.3	774	> 25000	153000	96	100	63	Active	16.3		
CCN(CC)Cc1cccc(Nc2ccnc3cc(Cl)ccc23)c1	15.8	17.1	731	12500						13.2		
CCN(CC)Cc1cc(Nc2ccnc3cc(Cl)ccc23)ccc1O.Cl			1276	12000	48000						100	Active
CCN(CC)Cc1cc(O)cc(Nc2ccnc3cc(Cl)ccc23)c1	35.2	42.8	>584	> 25000						25.3		
CCN(CC)Cc1cccc(Nc2ccnc3cc(Cl)ccc23)c1O	95.2	262	>95	> 25000						104		
CCN(CC)Cc1cc(NCCN2CCCCC2)cc(Nc2ccnc3cc(Cl)ccc23)c1	19.1	26.5	152	4000						15.6		
CCN(CC)Cc1ccc(Nc2ccnc3cc(Cl)ccc23)cc1O [ISOQUINE]	5.4	7.3	1096	8000						4.3		
CCN(CC)Cc1ccc(O)c(Nc2ccnc3cc(Cl)ccc23)c1		32.6	583	19000						15.2		
CCN(CC)CCCC(C)Nc1ccnc2cc(Cl)ccc12 (stereo not drawn) [CHLOROQUINE]				> 32000	70000						100	Active
